Data on 9 molecules can be found in ChEMBL document CHEMBL1154970, “Replacement of pyrazol-3-yl amine hinge binder with thiazol-2-yl amine: Discovery of potent and selective JAK2 inhibitors” (Bioorg Med Chem Lett, 2010).

For series [1], the target named is T1, Tyrosine-protein kinase JAK2 (Homo sapiens, UniProt O60674). The series can be described thus: Inhibition of recombinant JAK2 kinase in presence of 5 mM ATP.
Series [2] is described as follows: Growth inhibition of mouse BA/F3 cells transfected with recombinant TEL-JAK2 kinase after 48 hrs by alamar blue assay. Format: functional, cell-based. The note with it: BaF3, 48 h. Summed up:
(§1)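 Proliferation of Ba/F3 cells transfected with TEL-JAK2 or TEL-JAK3 fusions; GI50 determined.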
(In general: The colour change of resazurin is a common sign of viable cells or microbes.)

Series [3] is described as follows: Growth inhibition of mouse BA/F3 cells transfected with recombinant TEL-JAK3 kinase after 48 hrs by alamar blue assay. In kind it is functional, cell-based, BaF3. Summed up: as §1
Another series concerns BaF3. The experiment in a line: Selectivity ratio of GI50 for mouse BA/F3 cells transfected with recombinant TEL-JAK3 kinase to GI50 for mouse BA/F3 cells transfected with recombinant TEL-JAK2 kinase. Format: functional, cell-based. Summed up: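 Fold selectivity calculated as the TEL-JAK3 Ba/F3 GI50 divided by the TEL-JAK2 Ba/F3 GI50.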
Series [4] is described as follows: Intrinsic clearance in rat liver microsomes at 2 uM by LC-MS/MS. Format: ADME, Microsome. In a few lines: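 Rat liver microsomes incubated with compound at 2 μM initial concentration; time-dependent disappearance of parent measured by LC–MS/MS to give intrinsic clearance (μL/min/mg).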
Series [5] in a line: Clearance in Han Wistar rat at 3 mg/kg, iv. Format: ADME, organism-based. Also on record: dose 3 mg/kg, route intravenous. The settings on record: in vivo.
The nature of series [6]: Half life in Han Wistar rat at 3 mg/kg, iv. Format: ADME, organism-based. Also on record: dose 3 mg/kg, route intravenous. The note with it: in vivo.
A short description of series [7]: Volume of distribution at steady state in Han Wistar rat at 3 mg/kg, iv. On the set-up: dose 3 mg/kg, route intravenous. In kind it is ADME, organism-based. The settings on record: in vivo, read-out: Vdss.
For series [8], the target named is Voltage-gated inwardly rectifying potassium channel KCNH2 (Homo sapiens, UniProt Q12809).
The nature of series [9]: Plasma concentration in nude mouse transplanted with recombinant TEL-JAK2 expressing BA/F3 cells at 10 mg/kg, po dosed on day 10 of transplantation measured after 6 hrs. Format: ADME, organism-based, BaF3. Also on record: dose 10 mg/kg, route oral. In a few lines:
(§2)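 Female nude mice implanted intravenously with Ba/F3 TEL-JAK2 cells on day 0, then dosed orally once at 10 mg/kg on day 10. Total plasma drug concentration measured at 2 or 6 h post-dose by LC-MS on a C18 column, water/MeCN with 0.1% formic acid; n = 3 per time point.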

Series [10] in a line: Plasma concentration in nude mouse transplanted with recombinant TEL-JAK2 expressing BA/F3 cells at 10 mg/kg, po dosed on day 10 of transplantation measured after 2 hrs. In kind it is ADME, organism-based, BaF3. On the set-up: dose 10 mg/kg, route oral. In a few lines:
as §2

Series [11] addresses T1, Tyrosine-protein kinase JAK2. The note with it: BaF3; 10 mg/kg.
Series [12] shares this target. The experiment in a line: Inhibition of recombinant JAK2 kinase in presence of 5 mM ATP.
For series [13] the target is unchanged. The experiment in a line: Inhibition of recombinant JAK2 kinase in presence of ATP.
The nature of series [14]: Solubility of the compound. In kind it is physicochemical.
The mark [15] stands for this setting: Mus musculus, BaF3, 48 h, read-out: GI50.

T1 sequence (O60674 whole entry): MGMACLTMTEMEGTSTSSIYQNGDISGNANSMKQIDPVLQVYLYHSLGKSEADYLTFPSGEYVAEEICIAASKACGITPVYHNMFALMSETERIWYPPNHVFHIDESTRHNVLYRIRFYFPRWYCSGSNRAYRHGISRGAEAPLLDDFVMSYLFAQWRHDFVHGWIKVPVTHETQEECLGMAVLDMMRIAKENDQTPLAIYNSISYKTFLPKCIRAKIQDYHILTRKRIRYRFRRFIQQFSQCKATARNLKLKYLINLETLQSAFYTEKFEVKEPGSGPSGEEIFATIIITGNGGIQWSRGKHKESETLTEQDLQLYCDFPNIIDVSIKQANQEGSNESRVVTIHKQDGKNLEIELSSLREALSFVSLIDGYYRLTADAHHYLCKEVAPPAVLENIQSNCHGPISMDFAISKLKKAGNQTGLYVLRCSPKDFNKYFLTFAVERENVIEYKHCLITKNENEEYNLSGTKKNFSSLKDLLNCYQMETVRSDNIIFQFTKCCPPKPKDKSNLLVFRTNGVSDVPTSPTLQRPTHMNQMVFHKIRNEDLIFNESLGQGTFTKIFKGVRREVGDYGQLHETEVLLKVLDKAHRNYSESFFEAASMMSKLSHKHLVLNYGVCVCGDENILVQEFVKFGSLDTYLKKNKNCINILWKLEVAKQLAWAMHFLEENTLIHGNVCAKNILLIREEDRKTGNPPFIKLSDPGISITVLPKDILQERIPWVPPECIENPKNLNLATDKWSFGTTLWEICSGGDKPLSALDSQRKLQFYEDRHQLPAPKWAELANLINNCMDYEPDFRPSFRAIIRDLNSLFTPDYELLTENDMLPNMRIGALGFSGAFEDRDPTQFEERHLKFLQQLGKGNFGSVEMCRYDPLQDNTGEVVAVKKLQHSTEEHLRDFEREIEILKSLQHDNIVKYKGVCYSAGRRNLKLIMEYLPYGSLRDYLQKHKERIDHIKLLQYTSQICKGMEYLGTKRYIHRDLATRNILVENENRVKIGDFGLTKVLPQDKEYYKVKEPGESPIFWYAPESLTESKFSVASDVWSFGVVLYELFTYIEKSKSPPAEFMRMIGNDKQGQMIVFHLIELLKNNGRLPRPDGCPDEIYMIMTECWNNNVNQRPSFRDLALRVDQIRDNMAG
Voltage-gated inwardly rectifying potassium channel KCNH2, sequence (Q12809 whole entry): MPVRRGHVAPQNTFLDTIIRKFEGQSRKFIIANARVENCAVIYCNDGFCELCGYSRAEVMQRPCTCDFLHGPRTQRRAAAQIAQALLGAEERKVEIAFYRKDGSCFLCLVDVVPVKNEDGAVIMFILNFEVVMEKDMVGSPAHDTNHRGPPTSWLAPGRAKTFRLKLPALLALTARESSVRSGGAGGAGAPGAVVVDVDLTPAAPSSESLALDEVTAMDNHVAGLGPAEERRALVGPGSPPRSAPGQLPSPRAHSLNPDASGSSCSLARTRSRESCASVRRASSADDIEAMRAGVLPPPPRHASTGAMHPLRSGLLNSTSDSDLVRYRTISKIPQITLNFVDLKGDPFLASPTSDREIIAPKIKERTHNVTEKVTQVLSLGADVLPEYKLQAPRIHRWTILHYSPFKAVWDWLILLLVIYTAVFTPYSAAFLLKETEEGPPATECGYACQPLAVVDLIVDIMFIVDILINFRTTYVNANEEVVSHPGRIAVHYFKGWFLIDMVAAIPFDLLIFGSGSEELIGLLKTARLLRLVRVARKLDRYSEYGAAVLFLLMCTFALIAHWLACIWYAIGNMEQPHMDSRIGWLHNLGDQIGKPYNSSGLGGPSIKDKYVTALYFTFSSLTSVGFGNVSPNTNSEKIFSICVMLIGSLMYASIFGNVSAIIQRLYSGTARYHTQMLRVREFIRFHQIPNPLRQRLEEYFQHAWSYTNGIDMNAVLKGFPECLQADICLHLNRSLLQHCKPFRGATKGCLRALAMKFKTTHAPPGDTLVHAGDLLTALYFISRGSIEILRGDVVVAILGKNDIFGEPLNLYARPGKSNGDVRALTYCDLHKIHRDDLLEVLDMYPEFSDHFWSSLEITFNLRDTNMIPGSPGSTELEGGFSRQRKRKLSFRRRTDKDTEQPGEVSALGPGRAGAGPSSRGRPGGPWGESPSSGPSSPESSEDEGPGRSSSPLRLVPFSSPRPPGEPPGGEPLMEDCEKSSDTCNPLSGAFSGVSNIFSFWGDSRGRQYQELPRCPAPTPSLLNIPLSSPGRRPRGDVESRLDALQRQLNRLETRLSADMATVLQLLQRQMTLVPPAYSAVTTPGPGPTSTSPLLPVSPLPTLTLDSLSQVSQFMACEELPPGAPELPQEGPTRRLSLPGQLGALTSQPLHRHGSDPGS

As to `Cc1cnc(Nc2cc(N3CCN(C)CC3)nc(N[C@@H](C)c3ccc(F)cn3)n2)s1`, the figures for the IC50 in series [1] and in series [8] were less than 3 nM and 13 µM, respectively. Moreover, the values for the GI50 in [2] and in series [3] were 5 nM and 0.62, respectively. Moreover, the RatioGI50 in the series on BaF3 (Mus musculus, BaF3) was 129. In series [4], this molecule displayed a microsomal CLint at 2 µM of 220 µL/min/mg. Further, the clearance in series [5] came to 80 mL/min/kg. The molecule further had a half-life in [6] of 78 min. Also, the Vd in [7] turned out to be 8.5 L/kg.

As for `Cc1cnc(Nc2cc(N3CCOCC3)nc(N[C@@H](C)c3ncc(F)cn3)n2)s1`, the IC50 in series [1] was 3 nM; in series [8] it was more than 32 µM. In addition, in [9], the concentration at 6 h came to 146 ng/mL. In addition, the GI50 in series [2] (read-out: GI50) was found to be 5 nM; in series [3] (setting [15]), 1100 nM. Further, the RatioGI50 with BaF3 is reported as 237. The microsomal CLint at 2 µM in series [4] was 84 µL/min/mg. Moreover, in [5], the clearance stood at 32 mL/min/kg. The molecule also had a half-life in [6] of 78 min. Also, the Vd in series [7] stood at 2.3 L/kg. For the same molecule, the concentration at 2 h in series [10] is 715 ng/mL. For the same molecule, the inhibition in [11] is more than 80%.

As for `COc1cc(Nc2ncc(C)s2)nc(N[C@@H](C)c2ncc(F)cn2)n1`, the half-maximal inhibitory concentration (IC50) was less than 3 nM in [1] and more than 32 µM in series [8]. The values for the GI50 in series [2] (read-out: GI50) and in [3] (setting [15]) were 42 nM and 1500 nM, respectively. Further, the RatioGI50 in the series on BaF3 came to 35. The same molecule registered an intrinsic metabolic clearance (microsomal CLint) at 2 µM in series [4] of more than 100 µL/min/mg.

As to `Cc1cnc(Nc2cc(N3CCOCC3)nc(N[C@@H](C)c3ccc(F)cn3)n2)s1`, the concentration at 6 h in [9] worked out at 55 ng/mL. Also, the GI50 in [3] (Mus musculus, BaF3, 48 h) was found to be 1200 nM. This molecule also displayed a microsomal CLint at 2 µM in [4] of more than 120 µL/min/mg. Further, the clearance in series [5] is 38 mL/min/kg. Moreover, the half-life in [6] is 72 min. The Vd in series [7] amounted to 2.8 L/kg. Also, in series [10], the concentration at 2 h stood at 126 ng/mL. In series [8], this molecule yielded an IC50 of 12 µM.

Regarding `Cc1cnc(Nc2nc(N[C@@H](C)c3ncc(F)cn3)nc(N3CCOCC3)c2F)s1`, in series [9], the concentration at 6 h worked out at 95 ng/mL. The concentration at 2 h in [10] was 219 ng/mL.

Consider `C[C@H](Nc1nc(Nc2ncc(C#N)s2)cc(N2CCOCC2)n1)c1ncc(F)cn1`, for which the GI50 in [2] was 53 nM; in series [3] (Mus musculus, BaF3, 48 h), 520 nM. Further, the RatioGI50 in the series with BaF3 was found to be 10; in [12], 0.079. The same molecule displayed an intrinsic metabolic clearance (microsomal CLint) at 2 µM in series [4] of 41 µL/min/mg.

For `Cc1cc(Nc2cncc(N[C@@H](C)c3ncc(F)cn3)n2)n[nH]1`, the IC50 in series [13] is less than 3 nM. The molecule further gave a solubility in series [14] of more than 1000 µM. In addition, the microsomal CLint at 2 µM in series [4] is less than 4 µL/min/mg. In series [5], the clearance came to 14 mL/min/kg. In series [6], the half-life was 84 min. In addition, in series [7], the Vd was determined as 1.1 L/kg.

`Cc1cnc(Nc2cncc(N[C@@H](C)c3ncc(F)cn3)n2)s1`: the half-inhibitory concentration (IC50) in series [13] was 4 nM; in series [1], 49 nM. This molecule had a solubility in [14] of more than 1000 µM. The same molecule came in with an intrinsic metabolic clearance (microsomal CLint) at 2 µM in series [4] of 52 µL/min/mg.

Regarding `C[C@H](Nc1nc(Nc2ncc(C#N)s2)cc(N2CCOCC2)n1)c1ccc(F)cn1`, in [1], the IC50 was less than 3 nM. Moreover, the GI50 in series [2] is 36 nM; in series [3] (Mus musculus, BaF3, 48 h), 170 nM. Further, in [4], the intrinsic metabolic clearance (microsomal CLint) at 2 µM worked out at 31 µL/min/mg.

In general, IC50 refers to the concentration that gives 50% inhibition. The microsomal CLint is the capacity of the preparation to metabolise the compound, expressed as a volume cleared per time. As usually defined, the clearance is the rate of elimination divided by the concentration. Low readings indicate inefficient removal, high ones efficient removal. Broadly, the half-life is the time needed for the level to fall by half in the phase considered. A low value points to rapid decline. As usually defined, the inhibition is the change of the read-out against control, counted positive when it falls. A higher inhibition goes with a response far below the control. By solubility is commonly meant the dissolved amount per volume that the medium holds.
